In paper PMC5308917 (Science translational medicine, 2017):
Where no end group is shown, it is not given here.

Assays:
[1] = target: 5-carboxyfluorescein (5-FAM)-labeled AXT107; assay: fluorescence polarisation
[2] = system: VEGF-induced vascular leakage; assay: VEGF-induced leakage in rabbit eyes; assay type: in vivo, rabbit (Dutch Belted)
Outline: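 A single intravitreous dose of test compound (50 μg) or comparator (500 μg) was given in one eye, with vehicle in the fellow eye. VEGF (10 μg) was injected into both eyes on day 23, VFP done day 30, eyes rescanned without fluorescein day 43, VEGF (10 μg) reinjected both eyes day 53, VFP day 60. For VFP, 15 mg sodium fluorescein was given via ear vein. After 1 h, fluorescence was scanned retina-to-cornea, taking the AUC 5–7 mm in front of the retina.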

VEGFR2 = assay: Proteasomal inhibition by lactacystin and total VEGFR2; assay type: cell-based, human; settings: 5 μM lactacystin with varying concentrations of AXT107
[3] = Non-GLP safety studies after intravitreous injection; assay type: in vivo, rabbit; settings: independent Clinical Research Organization
integrin α5β1 = integrin α5β1 (Homo sapiens, UniProt P05556+P08648); assay: Fluorescence anisotropy, integrin α5β1; assay type: binding
Chain of integrin α5β1 (P08648 42-995 limits assumed): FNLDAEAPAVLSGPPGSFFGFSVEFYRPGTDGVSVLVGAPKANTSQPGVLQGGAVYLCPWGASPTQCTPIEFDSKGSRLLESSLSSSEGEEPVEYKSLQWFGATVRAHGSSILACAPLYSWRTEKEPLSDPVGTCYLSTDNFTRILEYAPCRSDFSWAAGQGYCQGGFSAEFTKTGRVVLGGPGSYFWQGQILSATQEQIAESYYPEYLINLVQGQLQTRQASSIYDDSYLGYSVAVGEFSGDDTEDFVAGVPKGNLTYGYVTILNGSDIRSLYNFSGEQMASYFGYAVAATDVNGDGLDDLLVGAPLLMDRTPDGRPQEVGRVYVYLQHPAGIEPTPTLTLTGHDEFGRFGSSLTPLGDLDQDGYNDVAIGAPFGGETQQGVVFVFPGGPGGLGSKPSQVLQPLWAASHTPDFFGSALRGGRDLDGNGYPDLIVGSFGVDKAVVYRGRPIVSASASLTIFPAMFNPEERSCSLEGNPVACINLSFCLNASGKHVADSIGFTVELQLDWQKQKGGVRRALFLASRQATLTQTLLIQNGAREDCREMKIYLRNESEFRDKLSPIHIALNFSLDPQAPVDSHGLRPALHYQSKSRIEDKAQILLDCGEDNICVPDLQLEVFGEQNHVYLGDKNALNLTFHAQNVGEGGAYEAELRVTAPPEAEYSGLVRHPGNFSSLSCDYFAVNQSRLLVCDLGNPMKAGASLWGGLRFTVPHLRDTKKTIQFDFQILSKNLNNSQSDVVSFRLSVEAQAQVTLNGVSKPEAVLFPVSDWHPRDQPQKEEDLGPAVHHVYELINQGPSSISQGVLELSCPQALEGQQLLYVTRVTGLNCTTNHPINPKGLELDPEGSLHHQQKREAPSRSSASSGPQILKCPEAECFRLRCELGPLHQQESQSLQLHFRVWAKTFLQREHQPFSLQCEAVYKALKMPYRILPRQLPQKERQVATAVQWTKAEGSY
Chain of integrin α5β1 (P05556 21-728 limits assumed): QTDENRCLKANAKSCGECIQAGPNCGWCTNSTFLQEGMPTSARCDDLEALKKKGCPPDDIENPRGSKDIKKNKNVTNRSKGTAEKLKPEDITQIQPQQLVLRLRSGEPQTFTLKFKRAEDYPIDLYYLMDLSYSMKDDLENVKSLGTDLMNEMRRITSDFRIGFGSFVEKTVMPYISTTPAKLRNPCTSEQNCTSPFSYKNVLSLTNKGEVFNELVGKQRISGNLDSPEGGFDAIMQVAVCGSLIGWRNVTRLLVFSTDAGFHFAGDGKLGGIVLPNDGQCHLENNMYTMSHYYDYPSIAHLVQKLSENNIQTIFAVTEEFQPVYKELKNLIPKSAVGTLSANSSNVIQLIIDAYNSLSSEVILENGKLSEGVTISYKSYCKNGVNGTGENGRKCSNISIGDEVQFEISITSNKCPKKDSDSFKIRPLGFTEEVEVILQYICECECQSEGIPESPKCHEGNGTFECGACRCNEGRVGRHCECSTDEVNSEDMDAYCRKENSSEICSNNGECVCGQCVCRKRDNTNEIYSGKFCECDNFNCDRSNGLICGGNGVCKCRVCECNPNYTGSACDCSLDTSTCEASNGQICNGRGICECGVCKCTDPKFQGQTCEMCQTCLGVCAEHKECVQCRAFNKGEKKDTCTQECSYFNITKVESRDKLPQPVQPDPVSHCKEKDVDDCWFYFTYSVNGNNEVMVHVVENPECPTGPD
Outline: (§1)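 FAM-labelled test compound (10 nM, dissolved in DMSO; final DMSO 0.0005%) mixed with 0–75 nM soluble recombinant heterodimeric integrin in 50 mM tris pH 7.5, 1 mM CaCl2, 1 mM MgCl2, 100 mM NaCl. Incubated on ice at least 30 min to reach equilibrium. Anisotropy read with vertically polarized excitation at 470 nm, detecting vertical and horizontal emission at 540 nm.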

integrin αvβ3 = integrin αvβ3 (Homo sapiens, UniProt P05106+P06756); assay: Fluorescence anisotropy, integrin αvβ3; assay type: binding
Chain of integrin αvβ3 (P06756 31-992 limits assumed): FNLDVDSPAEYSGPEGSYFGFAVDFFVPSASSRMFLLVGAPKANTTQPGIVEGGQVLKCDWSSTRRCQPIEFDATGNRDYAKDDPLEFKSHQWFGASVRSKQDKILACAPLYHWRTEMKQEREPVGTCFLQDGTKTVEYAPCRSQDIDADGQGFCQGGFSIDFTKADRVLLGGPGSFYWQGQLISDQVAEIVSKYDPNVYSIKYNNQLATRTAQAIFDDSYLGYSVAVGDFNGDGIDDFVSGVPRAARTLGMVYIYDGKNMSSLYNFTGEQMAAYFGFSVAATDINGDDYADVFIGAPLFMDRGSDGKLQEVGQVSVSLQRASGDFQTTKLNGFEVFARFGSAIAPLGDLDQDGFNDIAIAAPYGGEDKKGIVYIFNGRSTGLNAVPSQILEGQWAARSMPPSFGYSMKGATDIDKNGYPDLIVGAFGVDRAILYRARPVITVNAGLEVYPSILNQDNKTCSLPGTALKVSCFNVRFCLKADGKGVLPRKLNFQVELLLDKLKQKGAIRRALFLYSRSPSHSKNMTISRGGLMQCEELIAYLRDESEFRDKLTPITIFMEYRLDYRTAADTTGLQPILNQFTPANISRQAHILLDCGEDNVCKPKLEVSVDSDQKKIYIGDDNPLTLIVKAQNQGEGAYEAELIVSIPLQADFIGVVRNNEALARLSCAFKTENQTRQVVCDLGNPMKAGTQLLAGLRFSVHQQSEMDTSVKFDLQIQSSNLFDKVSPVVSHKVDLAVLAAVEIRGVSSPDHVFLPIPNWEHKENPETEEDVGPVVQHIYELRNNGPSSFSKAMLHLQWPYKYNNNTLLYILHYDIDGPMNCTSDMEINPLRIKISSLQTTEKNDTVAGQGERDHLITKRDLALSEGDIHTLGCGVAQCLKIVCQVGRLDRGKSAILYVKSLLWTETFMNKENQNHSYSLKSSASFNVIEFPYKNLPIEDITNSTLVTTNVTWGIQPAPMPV
Chain of integrin αvβ3 (P05106 27-718 limits assumed): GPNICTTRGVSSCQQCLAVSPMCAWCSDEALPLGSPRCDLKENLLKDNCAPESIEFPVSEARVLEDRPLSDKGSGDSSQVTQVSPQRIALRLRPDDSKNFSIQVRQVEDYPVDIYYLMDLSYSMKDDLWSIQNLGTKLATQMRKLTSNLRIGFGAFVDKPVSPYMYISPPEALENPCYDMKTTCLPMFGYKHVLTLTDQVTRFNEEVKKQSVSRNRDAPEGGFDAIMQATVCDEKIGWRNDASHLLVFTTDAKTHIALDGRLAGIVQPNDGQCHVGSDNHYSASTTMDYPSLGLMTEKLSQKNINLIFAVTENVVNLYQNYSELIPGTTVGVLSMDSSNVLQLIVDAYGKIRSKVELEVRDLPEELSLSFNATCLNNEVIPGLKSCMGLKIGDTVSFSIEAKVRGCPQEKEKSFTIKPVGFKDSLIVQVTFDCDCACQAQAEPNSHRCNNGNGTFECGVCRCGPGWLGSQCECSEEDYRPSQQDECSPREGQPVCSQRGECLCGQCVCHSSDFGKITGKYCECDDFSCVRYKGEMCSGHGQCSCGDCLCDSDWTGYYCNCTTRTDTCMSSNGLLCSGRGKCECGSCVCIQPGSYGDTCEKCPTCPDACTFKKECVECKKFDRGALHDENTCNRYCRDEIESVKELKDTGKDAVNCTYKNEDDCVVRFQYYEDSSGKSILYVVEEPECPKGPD
Outline: as §1

[4] = Fundus photography after intravitreous injection; assay type: in vivo, rabbit (Dutch Belted)
Outline: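 Rabbits anaesthetized with IM ketamine (25 mg/kg) and xylazine (2.5 mg/kg), pupils dilated with 2.5% phenylephrine, conjunctiva cleaned with 5% povidone-iodine. Intravitreous injection of 50 μg test compound (or 500 μg comparator) in one eye and vehicle in the fellow eye. Fundus photographs taken 2 and 30 days after injection.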

soluble, recombinant α5β1 heterodimeric integrin (from UniProt P08648 42-1049; P05556 21-728) (complex)
Kd [1]: 2.21 nM

aflibercept: a VEGF-neutralizing protein, which is standard care for patients with NVAMD
fluorescein in the mid-vitreous, day 60 (representative VFP scans) ([2]; 50 μg of AXT107 or 500 μg of aflibercept, VEGF rechallenge (10 μg) on day 53): higher levels | leakage remaining at 60 days ([2]; 50 μg of AXT107 versus 500 μg of aflibercept, P < 0.05): 100% | leakage vs fellow eye controls, day 60 (in words) ([2]; 500 μg of aflibercept, VEGF rechallenge (10 μg) on day 53, VFP day 60): not significantly reduced

CC(=O)N[C@@H](CSC(=O)[C@]1([C@@H](O)C(C)C)NC(=O)[C@H](C)[C@@H]1O)C(=O)O [lactacystin]
AXT107-induced degradation of VEGFR2 (VEGFR2): reduced AXT107-induced degradation of VEGFR2

LRRFSTAPFAFIDINDVINF [AXT107]
intraocular pressure [3]: no increase in intraocular pressure | ocular media in the visual axis [3]: no degradation of the ocular media in the visual axis | retinal toxicity [3]: no retinal toxicity | Kd (integrin α5β1): 2.21 nM | Kd (integrin αvβ3): 1.29 nM | gel-like depot in inferior vitreous, persistence ([4]; 50 μg intravitreous, 30 days after injection): still present in the same location 30 days after injection | dissipation of gel-like depot ([4]; after intraocular injection, inferior vitreous): slowly dissipates over months

soluble, recombinant αvβ3 heterodimeric integrin (from UniProt P06756 31-1048; P05106 27-718) (complex)
Kd [1]: 1.29 nM
